# According to ChEMBL document CHEMBL5303300, “EUbOPEN Chemogenomics Library - Multiplex” (2023):
# “And” between values parts separate entries of the source, which are not always exact repeats. Equal entries are not always repeated.
# Experiments:
# Fibroblast = assay: Multiplex assay against human fibroblast; type: toxicity, cell-based; conditions: number of replicates 2
# In short: (§1)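 With compound added, live cells were imaged on a CQ1 microscope at 37°C and 5% CO2; staining with Hoechst33342, BioTracker Green Microtubule Cytoskeleton Dye, MitoTracker Red and Annexin V Alexa Fluor 680 had been done at seeding. The CellPathfinder machine-learning gating scheme split cells into Hoechst high-intensity objects or normal cells, normal cells into healthy, pyknosed or fragmented nuclei, and pyknosed cells into mitotic or apoptotic. The tubulin, mitochondrial-mass and membrane-permeability phenotypes are per cents of healthy-nucleus cells.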
# U2OS = assay: Multiplex assay against U2OS; type: toxicity, cell-based; conditions: human, number of replicates 2; in short: as §1
# [1] = 24 h, 1 µM, compound concentration 1 uM
# [2] = 24 h, 10 µM, compound concentration 10 uM
# [3] = 48 h, 1 µM, compound concentration 1 uM
# [4] = 48 h, 10 µM, compound concentration 10 uM
# [5] = 12 h, 1 µM, compound concentration 1 uM
# [6] = 12 h, 10 µM, compound concentration 10 uM
structure (smiles),measurement,setting,value
COc1cc(OC)cc(-c2cc3cnc(N)nc3nc2NC(=O)NC(C)(C)C)c1,Population Hoechst High Intensity Objects (%),Fibroblast; [1],0% and 13%
same,Population Membrane Permeable-Phenotype (%),Fibroblast; [1],4% and 6% and 5%
same,Population Mitochondria Different-Phenotype (%),Fibroblast; [1],0% and 1%
same,Population Mitotic Cells (%),Fibroblast; [1],45% and 46% and 44%
same,Population Normal (%),Fibroblast; [1],99% and 86% and 100%
same,Population Pyknosed Nuclei (%),Fibroblast; [1],17% and 21% and 24%
same,Population Tubulin-Different-Phenotype (%),Fibroblast; [1],12% [middle of 4 runs]
same,Total Cell Count,Fibroblast; [1],260 and 192 and 201
same,Population Apoptotic (%),Fibroblast; [2],57% and 48% and 65% and 58%
same,Population Fragmented Nuclei (%),Fibroblast; [2],11% and 13% and 16% and 18%
same,Population Healthy Nuclei (%),Fibroblast; [2],63% and 67% and 70% and 66%
same,Population Hoechst High Intensity Objects (%),Fibroblast; [2],0%
same,Population Membrane Permeable-Phenotype (%),Fibroblast; [2],5% and 1% and 4%
same,Population Mitochondria Different-Phenotype (%),Fibroblast; [2],0% and 1%
same,Population Mitotic Cells (%),Fibroblast; [2],42% and 51% and 34% and 41%
same,Population Normal (%),Fibroblast; [2],100% and 99%
same,Population Pyknosed Nuclei (%),Fibroblast; [2],25% and 18% and 13% and 15%
same,Total Cell Count,Fibroblast; [2],187 and 175 and 231 and 236
same,Population Apoptotic (%),Fibroblast; [3],70% and 65% and 60% and 68%
same,Population Fragmented Nuclei (%),Fibroblast; [3],10% and 18% and 12% and 15%
same,Population Healthy Nuclei (%),Fibroblast; [3],75% and 63% and 65%
same,Population Hoechst High Intensity Objects (%),Fibroblast; [3],0% and 18%
same,Population Membrane Permeable-Phenotype (%),Fibroblast; [3],2% and 10% and 8% and 6%
same,Population Mitochondria Different-Phenotype (%),Fibroblast; [3],0%
same,Population Mitotic Cells (%),Fibroblast; [3],29% and 34% and 40% and 31%
same,Population Normal (%),Fibroblast; [3],100% and 81%
same,Population Pyknosed Nuclei (%),Fibroblast; [3],13% and 17% and 12% and 19%
same,Population Tubulin-Different-Phenotype (%),Fibroblast; [3],7% and 10% and 9% and 6%
same,Total Cell Count,Fibroblast; [3],266 and 238 and 205 and 226
same,Population Apoptotic (%),Fibroblast; [4],74% and 66% and 75% and 69%
same,Population Fragmented Nuclei (%),Fibroblast; [4],13% and 10% and 16% and 18%
same,Population Healthy Nuclei (%),Fibroblast; [4],65% and 67% and 71% and 69%
same,Population Hoechst High Intensity Objects (%),Fibroblast; [4],0%
same,Population Membrane Permeable-Phenotype (%),Fibroblast; [4],8% and 0% and 5% and 4%
same,Population Mitochondria Different-Phenotype (%),Fibroblast; [4],1% and 0%
same,Population Mitotic Cells (%),Fibroblast; [4],25% and 33% and 24% and 30%
same,Population Normal (%),Fibroblast; [4],100%
same,Population Pyknosed Nuclei (%),Fibroblast; [4],20% and 22% and 12%
same,Total Cell Count,Fibroblast; [4],190 and 176 and 237 and 215
same,Population Apoptotic (%),U2OS; [5],80% [middle of 4 runs]
same,Population Fragmented Nuclei (%),U2OS; [5],11% and 5% and 6% and 4%
same,Population Healthy Nuclei (%),U2OS; [5],80% and 87% and 83% and 89%
same,Population Hoechst High Intensity Objects (%),U2OS; [5],0%
same,Population Membrane Permeable-Phenotype (%),U2OS; [5],2% and 0% and 1%
same,Population Mitochondria Different-Phenotype (%),U2OS; [5],0%
same,Population Normal (%),U2OS; [5],100%
same,Population Pyknosed Nuclei (%),U2OS; [5],7% and 6% and 10% and 5%
same,Population Tubulin-Different-Phenotype (%),U2OS; [5],52% and 94% and 55% and 80%
same,Population Healthy Nuclei (%),U2OS; [6],85% and 60% and 88% and 65%
same,Population Hoechst High Intensity Objects (%),U2OS; [6],0%
same,Population Membrane Permeable-Phenotype (%),U2OS; [6],6% [middle of 4 runs]
same,Population Mitochondria Different-Phenotype (%),U2OS; [6],0% and 4%
same,Population Normal (%),U2OS; [6],99% and 100%
same,Population Pyknosed Nuclei (%),U2OS; [6],10% and 15% and 6% and 9%
same,Population Tubulin-Different-Phenotype (%),U2OS; [6],64% [middle of 4 runs]
same,Population Apoptotic (%),U2OS; [1],60% and 84% and 50%
same,Population Fragmented Nuclei (%),U2OS; [1],3% and 1% and 2%
same,Population Healthy Nuclei (%),U2OS; [1],89% and 90% and 82% and 86%
same,Population Hoechst High Intensity Objects (%),U2OS; [1],1% and 0%
same,Population Membrane Permeable-Phenotype (%),U2OS; [1],0% and 3% and 1%
same,Population Mitochondria Different-Phenotype (%),U2OS; [1],1% and 0%
same,Population Normal (%),U2OS; [1],98% and 100%
same,Population Pyknosed Nuclei (%),U2OS; [1],6% and 8% and 14% and 11%
same,Population Tubulin-Different-Phenotype (%),U2OS; [1],56% and 85% and 53% and 83%
same,Population Apoptotic (%),U2OS; [2],54% [middle of 4 runs]
same,Population Healthy Nuclei (%),U2OS; [2],83% and 68% and 84% and 72%
same,Population Hoechst High Intensity Objects (%),U2OS; [2],0%
same,Population Membrane Permeable-Phenotype (%),U2OS; [2],4% [middle of 4 runs]
same,Population Mitochondria Different-Phenotype (%),U2OS; [2],1% and 8% and 0%
same,Population Normal (%),U2OS; [2],100%
same,Population Pyknosed Nuclei (%),U2OS; [2],10% and 16% and 9% and 13%
same,Population Tubulin-Different-Phenotype (%),U2OS; [2],62% [middle of 4 runs]
same,Population Apoptotic (%),U2OS; [3],50% and 84% and 60% and 74%
same,Population Fragmented Nuclei (%),U2OS; [3],3% and 2% and 4%
same,Population Healthy Nuclei (%),U2OS; [3],86% and 88% and 92%
same,Population Hoechst High Intensity Objects (%),U2OS; [3],0%
same,Population Membrane Permeable-Phenotype (%),U2OS; [3],1% and 0%
same,Population Mitochondria Different-Phenotype (%),U2OS; [3],0% and 1%
same,Population Normal (%),U2OS; [3],100%
same,Population Pyknosed Nuclei (%),U2OS; [3],10% and 8% and 4% and 7%
same,Population Tubulin-Different-Phenotype (%),U2OS; [3],70% and 90% and 59% and 84%
same,Population Apoptotic (%),U2OS; [4],48% and 69% and 66% and 78%
same,Population Healthy Nuclei (%),U2OS; [4],87% and 68% and 86% and 64%
same,Population Hoechst High Intensity Objects (%),U2OS; [4],0%
same,Population Membrane Permeable-Phenotype (%),U2OS; [4],2% and 9%
same,Population Mitochondria Different-Phenotype (%),U2OS; [4],0% and 3% and 1%
same,Population Mitotic Cells (%),U2OS; [4],33% [middle of 4 runs]
same,Population Normal (%),U2OS; [4],100% and 99%
same,Population Pyknosed Nuclei (%),U2OS; [4],10% and 16% and 17%
same,Population Tubulin-Different-Phenotype (%),U2OS; [4],67% [middle of 4 runs]
